Assay [1] deals with Human immunodeficiency virus type 1 reverse transcriptase (Human immunodeficiency virus 1), Q72547 [P236L]. Nature of the assay: Inhibitory activity against HIV-1 reverse transcriptase (P236L) at 10 uM dose. The method, boiled down:
(§1)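 Recombinant HIV-1 RT homodimers (wild type or P236L mutant) were tested with compound at a single 10 µM concentration and reported as % inhibition. Reactions ran at 28 °C for 10 min and were stopped with 10% trichloroacetic acid. Acid-precipitated product was collected on glass fibre filters and counted for radioactivity.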

Assay [2] concerns the target Human immunodeficiency virus type 1 reverse transcriptase (Human immunodeficiency virus 1, UniProt Q72547, P236L). Briefly: Inhibition of HIV-1 reverse transcriptase (P236L). The method, boiled down:
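HIV-1 RT homodimers (wild type or P236L) were assayed by radiolabel incorporation at 28 °C for 10 min and stopped with 10% trichloroacetic acid. Acid-insoluble product was filter-captured and counted. IC50 was derived from inhibition measured at eight drug concentrations.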

Assay [3] addresses T1, Human immunodeficiency virus type 1 reverse transcriptase (Human immunodeficiency virus 1, UniProt Q72547). Briefly: inhibitory activity against HIV-1 reverse transcriptase (wild type. The method, boiled down:
(§2)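 Wild-type HIV-1 RT homodimer run at 28 °C for 10 min. The reaction is stopped with 10% (v/v) trichloroacetic acid, and the acid-precipitated product is collected on glass fiber filters and counted for radioactivity. Compounds are screened as % inhibition at 10 µM, and IC50 values are determined from eight drug concentrations.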

For assay [4], the target named is Human immunodeficiency virus type 1 reverse transcriptase (Human immunodeficiency virus 1) (UniProt Q72547). Nature of the assay: Inhibitory activity against HIV-1 reverse transcriptase (wild type) at 10 uM dose. The method, boiled down:
as §1

Assay [5] deals with MT4. Nature of the assay: Concentration of drug that inhibited p24 production by 90% in infected MT-4 cells against HIV-1-WT. The assay is classed as functional. Conditions: Homo sapiens.
The subject of assay [6] is MT4. Briefly: Concentration of drug that inhibited p24 production by 90% in infected MT-4 cells against HIV-1MF-DLV. The format is functional. Particulars: Homo sapiens.
Assay [7] deals with T1, Human immunodeficiency virus type 1 reverse transcriptase. Briefly: Inhibition of HIV-1 reverse transcriptase (wild type). The method, boiled down:
as §2

One may read the inhibition as how much of the control response was suppressed. The IC50 is the concentration at which inhibition is half-maximal. Low readings indicate higher potency, high ones lower potency. As usually defined, the IC90 is the concentration at which the effect reaches the 90% level. A high value points to weaker potency.

For `Nc1cc(Cl)nc(SCc2cc3c(cc2Cl)OCO3)n1`, the results for the inhibition in assay [1] and in assay [4] were 99% and 98%, respectively. Further, the IC50 in assay [2] was found to be 16 nM; in assay [3], 85 nM.
On to `COc1cccc(CSc2nc(N)cc(Cl)n2)c1`, for which the IC90 in assay [5] amounted to 270 nM; in assay [6], 3.21 µM. In addition, the values for the inhibition in assay [1] and in assay [4] were 97% and 70%, respectively. The IC50 stood at 160 nM in assay [2] and 980 nM in assay [7].

The values are drawn from ChEMBL document CHEMBL1131117, “Pyrimidine thioethers: a novel class of HIV-1 reverse transcriptase inhibitors with activity against BHAP-resistant HIV” (J Med Chem, 1998).
